From ChEMBL document CHEMBL1154472, “Synthesis and anti-HIV-1 integrase activities of 3-aroyl-2,3-dihydro-1,1-dioxo-1,4,2-benzodithiazines” (Eur J Med Chem, 2009)

What was measured:
[1] = biological target: T1, Human immunodeficiency virus type 1 integrase (Human immunodeficiency virus 1, UniProt Q7ZJM1, H114A); experiment: Inhibition of HIV1 integrase H114A mutant 3'-end processing activity
[2] = biological target: T2, Human immunodeficiency virus type 1 integrase (Human immunodeficiency virus 1, UniProt Q7ZJM1); experiment: Inhibition of HIV1 integrase strand transfer activity
T2 sequence (Q7ZJM1 whole entry): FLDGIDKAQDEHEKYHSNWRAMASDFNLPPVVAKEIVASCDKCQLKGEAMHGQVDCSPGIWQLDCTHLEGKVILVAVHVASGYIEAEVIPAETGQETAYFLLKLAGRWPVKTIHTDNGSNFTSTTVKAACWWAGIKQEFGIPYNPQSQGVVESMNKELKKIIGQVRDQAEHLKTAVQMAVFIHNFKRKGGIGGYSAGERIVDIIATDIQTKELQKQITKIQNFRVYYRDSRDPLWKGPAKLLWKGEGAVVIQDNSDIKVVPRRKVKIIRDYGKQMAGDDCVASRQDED
Procedure, shortened: (§1)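 Wild-type HIV-1 IN, expressed in E. coli BL21(DE3)pLysS after 1 mM IPTG induction, was preincubated at 200 nM final with inhibitor at 30 °C for 30 min. The buffer held 50 mM NaCl, HEPES pH 7.5, 10% glycerol, 7.5 mM MnCl2, 0.1 mg/ml BSA, 10 mM 2-mercaptoethanol, 10% DMSO and 25 mM MOPS pH 7.2. IC50 was taken from the reaction.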

[3] = biological target: T2, Human immunodeficiency virus type 1 integrase; experiment: Inhibition of HIV1 integrase 3'-end processing activity in presence of magnesium
Procedure, shortened: (§2)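 Wild-type HIV-1 IN (200 nM final), expressed in E. coli BL21(DE3)pLysS, was preincubated with inhibitor for 30 min at 30 °C in HEPES/MOPS buffer containing glycerol, BSA and 10% DMSO, with Mg2+ as the cofactor. IC50 was derived.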

[4] = biological target: T2, Human immunodeficiency virus type 1 integrase; experiment: Inhibition of HIV1 integrase 3'-end processing activity; procedure, shortened: as §1
[5] = biological target: T2, Human immunodeficiency virus type 1 integrase; experiment: Inhibition of HIV1 integrase strand transfer activity in presence of magnesium; procedure, shortened: as §2
[6] = biological target: T1, Human immunodeficiency virus type 1 integrase; experiment: Inhibition of HIV1 integrase H114A mutant strand transfer activity
[7] = biological target: T3, Human immunodeficiency virus type 1 integrase (Human immunodeficiency virus 1, UniProt Q7ZJM1, Y99S); experiment: Inhibition of HIV1 integrase Y99S mutant 3'-end processing activity
T3 sequence (Q7ZJM1 entry or part of it Y99S): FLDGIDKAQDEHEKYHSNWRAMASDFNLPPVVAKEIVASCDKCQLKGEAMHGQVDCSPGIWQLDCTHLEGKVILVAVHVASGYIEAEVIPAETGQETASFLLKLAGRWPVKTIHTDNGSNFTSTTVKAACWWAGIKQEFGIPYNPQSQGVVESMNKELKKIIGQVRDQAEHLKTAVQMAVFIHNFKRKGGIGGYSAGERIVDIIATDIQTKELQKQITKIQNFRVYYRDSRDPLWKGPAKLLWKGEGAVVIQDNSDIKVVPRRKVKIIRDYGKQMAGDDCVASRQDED

[8] = biological target: T3, Human immunodeficiency virus type 1 integrase; experiment: Inhibition of HIV1 integrase Y99S mutant strand transfer activity

T1 sequence (Q7ZJM1 entry or part of it H114A): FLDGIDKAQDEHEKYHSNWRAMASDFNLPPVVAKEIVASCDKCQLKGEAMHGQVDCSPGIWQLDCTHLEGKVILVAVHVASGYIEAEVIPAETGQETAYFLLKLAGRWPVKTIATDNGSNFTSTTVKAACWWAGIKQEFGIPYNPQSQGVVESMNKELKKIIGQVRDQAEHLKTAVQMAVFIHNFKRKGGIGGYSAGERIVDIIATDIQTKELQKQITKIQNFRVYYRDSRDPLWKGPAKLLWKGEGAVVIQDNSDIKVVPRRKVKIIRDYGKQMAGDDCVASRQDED

SMILES | IC50 [1] [µM] | IC50 [2] [µM] | IC50 [3] [µM] | IC50 [4] [µM] | IC50 [5] [µM] | IC50 [6] [µM] | IC50 [7] [µM] | IC50 [8] [µM]
Cc1cc2c(cc1Cl)SC(C(=O)c1ccccc1)NS2(=O)=O (centres undefined) | 15 | 5 | 60 | 7 | 27 | 9 | 90 | 18
Cc1cc2c(cc1Cl)SC(C(=O)c1ccccc1)=NS2(=O)=O | 15 | 12 | – | 12 | – | 9 | 90 | 18
Cc1cc(Cl)cc2c1S(=O)(=O)NC(C(=O)c1ccc(Cl)cc1)S2 (centres undefined) | – | 14 | – | 23 | – | – | – | –
O=C(c1ccc(Cl)cc1)C1NS(=O)(=O)c2ccc(Cl)cc2S1 (centres undefined) | 20 | 4 | 51 | 8 | 25 | 18 | 100 | 20
Cc1cc(Cl)cc2c1S(=O)(=O)NC(C(=O)c1ccc(Cl)c(Cl)c1)S2 (centres undefined) | – | 14 | – | 20 | – | – | – | –
Cc1cc(Cl)cc2c1S(=O)(=O)NC(C(=O)c1ccc3ccccc3c1)S2 (centres undefined) | 33 | 6 | 83 | 9 | 51 | 23 | 70 | 23
Cc1cc(Cl)cc2c1S(=O)(=O)N=C(C(=O)c1ccc(Cl)cc1)S2 | – | 25 | – | 22 | – | – | – | –
Cc1cc(Cl)cc2c1S(=O)(=O)N=C(C(=O)c1ccc(Cl)c(Cl)c1)S2 | – | 25 | – | 17 | – | – | – | –
COc1ccc(C(=O)C2NS(=O)(=O)c3cc(C)c(Cl)cc3S2)cc1 (centres undefined) | – | 17 | – | 38 | – | – | – | –
O=C(c1ccc(Cl)c(Cl)c1)C1NS(=O)(=O)c2ccc(Cl)cc2S1 (centres undefined) | 18 | 5 | 58 | 9 | 25 | 18 | 90 | 20
Cc1cc2c(cc1Cl)SC(C(=O)c1ccc(Cl)c(Cl)c1)NS2(=O)=O (centres undefined) | – | 10 | – | 20 | – | – | – | –
Cc1cc2c(cc1Cl)SC(C(=O)c1ccc(Cl)cc1)=NS2(=O)=O | 18 | 65 | – | 30 | – | 16 | 90 | 20
Cc1cc2c(cc1Cl)SC(C(=O)c1cccc([N+](=O)[O-])c1)=NS2(=O)=O | – | 50 | – | 57 | – | – | – | –
Cc1cc2c(cc1Cl)SC(C(=O)c1ccc(Cl)c(Cl)c1)=NS2(=O)=O | – | 7 | – | 15 | – | – | – | –
Cc1cc2c(cc1Cl)SC(C(=O)c1ccc3ccccc3c1)=NS2(=O)=O | – | 3 | – | 28 | – | – | – | –
Cc1cc2c(cc1Cl)SC(C(=O)c1ccc(Br)cc1)NS2(=O)=O (centres undefined) | – | 3 | – | 4 | – | – | – | –
Cc1cc2c(cc1Cl)SC(C(=O)c1cccc([N+](=O)[O-])c1)NS2(=O)=O (centres undefined) | – | 28 | – | 32 | – | – | – | –
Cc1cc(Cl)cc2c1S(=O)(=O)N=C(C(=O)c1ccc3ccccc3c1)S2 | 33 | 7 | – | 22 | – | 23 | 70 | 23
O=C(C1=NS(=O)(=O)c2ccc(Cl)cc2S1)c1ccc(Cl)c(Cl)c1 | 18 | 124 | – | 61.2 | – | 18 | 90 | 20
O=C(C1=NS(=O)(=O)c2ccc(Cl)cc2S1)c1ccc2ccccc2c1 | 9 | 8 | – | 8 | – | 15 | 100 | 15
COc1ccc(C(=O)C2=NS(=O)(=O)c3cc(C)c(Cl)cc3S2)cc1 | – | 33 | – | 30 | – | – | – | –
O=C(c1ccc2ccccc2c1)C1NS(=O)(=O)c2ccc(Cl)cc2S1 (centres undefined) | 9 | 3 | 55 | 8 | 28 | 15 | 100 | 15
O=C(c1ccc(Cl)c(Cl)c1)C1NS(=O)(=O)c2ccccc2S1 (centres undefined) | – | 15 | – | 22 | – | – | – | –
Cc1cc2c(cc1Cl)SC(C(=O)c1ccc(Cl)cc1)NS2(=O)=O (centres undefined) | 18 | 4 | 63 | 6 | 40 | 16 | 90 | 20
Cc1cc2c(cc1Cl)SC(C(=O)c1ccc3ccccc3c1)NS2(=O)=O (centres undefined) | – | 30 | – | 57 | – | – | – | –
O=C(C1=NS(=O)(=O)c2ccc(Cl)cc2S1)c1ccc(Cl)cc1 | 20 | 90 | – | 100 | – | 18 | 100 | 20
Cc1cc2c(cc1Cl)SC(C(=O)c1ccc(Br)cc1)=NS2(=O)=O | – | 30 | – | 30 | – | – | – | –
